# WT yeast gro inh: growth inhibition of WT yeast, mitochondrial fusion screen. mitochondrial fusion phenotypic screen, WT strain. 190,000 compounds, 2.1% hits. inhibition, % at 10 µM; in the data active means inhibition above about 58%; tested in S. cerevisiae
# NCF1 inh: inhibitors of human p47phox binding | P14598 | p47phox/p22phox peptide binding, fluorescence polarization, 2 h | 220,000 compounds, 0.53% hits | inhibition, % at 24.7 µM;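 active means inhibition above about 30%, limit read from the data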;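 further: 0% = p47phox with labelled peptide and 100% = labelled peptide alone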
# Target sequence (P14598 whole entry, looked up): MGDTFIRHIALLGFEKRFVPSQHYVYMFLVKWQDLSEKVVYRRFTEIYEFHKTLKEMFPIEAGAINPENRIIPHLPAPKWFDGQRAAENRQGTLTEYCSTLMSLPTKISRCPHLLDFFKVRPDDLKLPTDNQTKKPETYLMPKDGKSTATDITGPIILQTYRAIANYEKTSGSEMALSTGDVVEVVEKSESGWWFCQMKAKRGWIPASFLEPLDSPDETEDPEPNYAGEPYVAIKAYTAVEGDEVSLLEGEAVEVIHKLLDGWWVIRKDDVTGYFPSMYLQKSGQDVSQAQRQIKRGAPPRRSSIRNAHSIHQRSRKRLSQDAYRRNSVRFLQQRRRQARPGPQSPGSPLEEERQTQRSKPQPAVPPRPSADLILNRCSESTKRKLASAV
# RBBP9 inhibitor: blocks human serine hydrolase RBBP9; inhibition, % at 7.94 µM; 220,000 compounds, 0.2% hits; O75884; AID 1515; recombinant RBBP9, FP-Rh probe fluorescence polarization;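 active means inhibition above the campaign mean of all tested compounds plus 3 SD, cut at about 14% in these data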;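 further: plate controls were DMSO wells with RBBP9 for no effect and wells lacking RBBP9 protein for full effect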
#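 System: RBBP9 protein / Buffer or medium: Tris/NaCl buffer pH 8.0 with 0.1% Pluronic / Probe or stimulus: Serine-hydrolase probe FP-Rh, 375 nM pre-mixing / Dosing: 7.94 µM single dose, 0.794% DMSO / Times: enzyme-compound preincubation 30 min, then probe labeling 45 min, 25 °C / Technique: fluorescence polarization (mP), excitation 525 nm, emission 598 nm / Replication: singlicate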
# Cl transport mod: KCC2 (human) Cl- transport modulation; KCC2 cells, thallium flux FluoZin-2 fluorescence; B-score of Tl+ flux slope (higher = more flux/activation; lower = inhibition) at 10 µM; 190,000 compounds, 2.2% hits;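 active means thallium flux slope and its plate-corrected score both differing from the plate sample mean at a set confidence after two filtering rounds, in either direction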;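 further: slope of fluorescence scaled to starting intensity during 10 to 20 s after thallium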
# ROMK primary: modulators of human ROMK potassium channel | B-score at 10 µM | Tet-inducible ROMK, thallium flux fluorescence; actives lie on both sides | AID 1918 | 130,000 compounds, 2% hits;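 active means signal ratio slope over the read window, or its plate-corrected B-score, at least 3 SD from the plate mean, either direction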;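 further: B-score of the F/F0 ratio slope over 7 to 12 s after thallium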
# 14-3-3 Bad inh: disrupts binding of bovine 14-3-3 zeta to phospho-Bad peptide; P63103; TR-FRET 14-3-3zeta/Dy647-pBad peptide displacement, 1 h; 220,000 compounds, 0.71% hits; inhibition, % at 21.7 µM;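 active means inhibition above about 70%, limit read from the data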;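 further: 0% = full 14-3-3 plus peptide FRET controls and 100% = background without 14-3-3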
# Target sequence (P63103 whole entry, looked up): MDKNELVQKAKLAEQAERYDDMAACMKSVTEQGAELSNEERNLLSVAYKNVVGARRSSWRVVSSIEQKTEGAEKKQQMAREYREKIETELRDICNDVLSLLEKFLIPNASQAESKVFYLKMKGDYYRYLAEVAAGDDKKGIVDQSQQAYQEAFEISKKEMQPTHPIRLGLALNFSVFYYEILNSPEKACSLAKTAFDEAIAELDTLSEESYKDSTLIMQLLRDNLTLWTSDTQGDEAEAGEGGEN
# KCC2 sec1: confirmation of human KCC2 transport modulators. HEK293-KCC2, thallium flux, FluoZin2 fluorescence; active compounds read high. shares compounds with Cl transport mod. normalised thallium flux (F/F0 slope) at 10 µM. 3,700 compounds, 15% hits;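 active means thallium flux slope above the same plate's solvent-only control mean plus 3 SD; inconclusive means the two replicate wells disagree; inactive means no significant difference from solvent-only control wells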
# KCC2 bumet counter: thallium flux despite bumetanide block in KCC2 cells, secondary assay 3. normalized thallium flux at 10 µM. HEK293-KCC2 + bumetanide/ouabain, thallium flux FluoZin2; active compounds read high. AID 1714. 3,700 compounds, 49% hits. shares compounds with Cl transport mod;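 active means thallium entry rate above the same plate's blocked-transporter control wells by more than 3 SD; inconclusive means the two repeat wells disagree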;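 further: raw slope of fluorescence over initial fluorescence between 10 and 20 s after thallium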
# KCC2 secondary2: confirmation of human KCC2 transport modulators. shares compounds with Cl transport mod. HEK293-KCC2, thallium flux FluoZin2 fluorescence; actives lie on both sides; F/F0 rise rate, 10–20 s post-thallium. normalized thallium flux at 10 µM. 3,700 compounds, 23% hits. AID 1715;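 active means thallium flux slope more than 3 SD above or below the plate's solvent-only control mean, mostly below; inconclusive means the two repeat wells disagreed; inactive means no significant shift from solvent-only controls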;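 further: raw slope with 0.1% DMSO as baseline and bumetanide as block control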
# HEK counter1: parental HEK flux effect, counter-screen. shares compounds with Cl transport mod. HEK293 parental cells, thallium flux FluoZin2, ouabain; baseline-ratio fluorescence slope, 10–20 s after thallium. thallium flux rate (normalised fluorescence) at 10 µM. 3,700 compounds, 46% hits. AID 1716;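 active means thallium flux rate significantly above the same plate's solvent-only control wells, beyond their mean plus 3 SD; inconclusive means the two replicate wells gave conflicting results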
# KCC2 retest ouab: KCC2 (human) modulation, ouabain retest; shares compounds with Cl transport mod; HEK293-KCC2, thallium flux FluoZin2 fluorescence; bidirectional: low = inhibitor, high = activator; raw Tl+ flux slope (below DMSO = inhibition, above = activation) at 10 µM; 3,700 compounds, 48% hits;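 active means thallium flux slope beyond 3 SD from same-plate DMSO control mean in most replicates, usually higher, sometimes lower; inconclusive means repeat tests gave conflicting results; inactive means no significant difference from controls in most replicates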;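 further: slope of initial-normalized fluorescence between seconds 10 and 20 after thallium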
# HEK counter2: acts in parental HEK cells, second KCC2 counter-screen; shares compounds with Cl transport mod; HEK293 parental, thallium flux FluoZin-2 fluorescence slope; thallium flux slope at 10 µM; 3,700 compounds, 33% hits; AID 1718;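 active means thallium flux slope above the same plate's solvent-control mean plus 3 SD in both duplicate wells; inconclusive means duplicate wells that disagreed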;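 further: run without ouabain in cells lacking the KCC2 cotransporter; slope of fluorescence scaled to its starting value between 10 and 20 s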
# Starred values were filed as active, the others as inactive; ? = inconclusive; . = no result given. In the library only some 5.8% were active in any assay of this set; here they are far more common.
SMILES,WT yeast gro inh,NCF1 inh,RBBP9 inhibitor,Cl transport mod,ROMK primary,14-3-3 Bad inh,KCC2 sec1,KCC2 bumet counter,KCC2 secondary2,HEK counter1,KCC2 retest ouab,HEK counter2
O=C(Cc1ccccc1)N/N=C/c1ccc([N+](=O)[O-])s1,21,6,-3,.,-0.13,4,0.0078,?,0.031,?,0.02,?
COc1ccccc1C1CCCN1Cc1nc(-c2ccc(C)s2)oc1C (stereo unspecified),16,-55,3,-0.52,-0.3,-6,.,.,.,.,.,.
CC1=Nc2ccccc2/C1=C/c1sc(=N)n(-c2nccs2)c1O,36,-86,-2,-3.6*,.,1,0.0062,0.00052*,0.02*,0.0049*,0.0097*,0.0071*
Cc1ccc(Cn2nnc3c(=O)n(CC(=O)OCc4ccccc4)cnc32)cc1,0,-12,-6,-1.8,-0.73,6,.,.,.,.,.,.
COc1cc2c(cc1OC)C(c1cccs1)CC(=O)N2 (stereo unspecified),3,-7,-4,.,0.56,-12,0.0063,0.0047,0.029,0.0081,0.019,0.011
CC1CCN(CC(O)COC2CC(C)CCC2C(C)C)CC1 (stereo unspecified),6,-3,-8,0.036,-1.3,-2,.,.,.,.,.,.
CC(C)C(=O)N1CCN(c2ccccc2NC(=S)NC(=O)c2cccs2)CC1,3,-5,-2,2.8,-0.51,-12,0.0063,0.0086*,0.028,0.0091*,0.019,?
O=C(CCCn1c(=O)[nH]c2cc(Cl)ccc2c1=O)NCC1CCCO1 (stereo unspecified),-16,11,9,8.6*,1.3,2,0.01,0.0064,0.031,0.0069,0.021,?
Cc1cc(/N=C/C=C2\N(C)c3ccccc3C2(C)C)n(CCC#N)n1,2,-26,-4,-3.6*,0.097,-2,0.0078,0.0051,0.03,0.0056*,?,0.0096
O=C(COc1ccc([N+](=O)[O-])cc1)NCc1ccncc1,-3,-5,-3,1.6,.,11,.,.,.,.,.,.
CCc1ccc(C(=O)COC(=O)c2cc([N+](=O)[O-])ccc2NCCO)cc1,34,-7,-5,-4.3*,.,-6,0.0062,0.0053,0.023*,0.0081,0.015*,0.011
COc1ccc(NC(=O)CCC2CCCCC2)cc1S(=O)(=O)N1CCCCC1,18,-5,-9,-3.9*,.,-7,0.0074,0.0058,0.029,0.0066,0.019,0.0096
Cc1ccc(NC(=O)c2ccc(OC(=O)COc3ccc(Cl)cc3C)cc2)cc1,-1,-13,-3,0.46,1.4,-4,.,.,.,.,.,.
COCCCn1c(SCC(=O)Nc2nnc(C)s2)nnc1-c1ccoc1C,-3,-10,-4,.,.,9,0.0073,0.005,0.034,0.0081,0.019,0.011
c1cc2c3c(cccc3c1)NC1(CCCCCC1)N2,11,3,-4,0.0065,.,-13,.,.,.,.,.,.
O=C(CCC1CCCN(C(=O)c2ccc3[nH]ccc3c2)C1)N1CCN(c2ccccn2)CC1 (stereo unspecified),0,-1,2,-1.3,0.35,-6,.,.,.,.,.,.
Cc1ccc(S(=O)(=O)N2CCN(C(C)C(=O)Nc3ccccc3-c3ccccc3)CC2)cc1 (stereo unspecified),0,-34,-2,-0.077,0.083,7,.,.,.,.,.,.
COc1ccc2nc(N3C(=O)CNC3=S)sc2c1,.,-7,1,3.6,1.2,-5,.,.,.,.,.,.
Cc1ccc(C(=O)NN2C(=O)C3C(C2=O)C2C=CC3C23CC3)cc1 (stereo unspecified),-16,-1,1,0.0084,0.28,-20,.,.,.,.,.,.
CC1CN(S(=O)(=O)c2ccc(NC(=O)CCN3C(=O)c4ccccc4C3=O)cc2)CC(C)O1 (stereo unspecified),-3,-4,-7,-3.9*,.,5,0.016,0.0045,0.029,0.0074,0.017,0.011
O=C1C2CC(O)CN2C(=S)N1Cc1ccccc1 (stereo unspecified),.,-1,12,0.67,0.31,10,.,.,.,.,.,.
O=S1(=O)N=C(N2CCN(Cc3ccccc3)CC2)c2ccccc21,-7,-6,-6,-6*,-0.073,4,0.0065,0.0044,0.024*,0.008,?,0.011
Cc1ccc(/C(O)=C/C(=O)C(=O)NC23CC4CC(CC(C4)C2)C3)cc1,.,-3,-2,86*,.,1,0.01,0.075*,0.038,?,0.055*,0.02*
O=C(Cc1ccc(-n2cccc2)cc1)NC1CCCCCC1,-3,-21,-11,-4.2*,.,-6,0.0065,0.0044,?,0.0072,0.016,0.01
Cc1[nH]c2ccccc2c1SCC(=O)N1CCN(c2ccccc2)CC1,-14,-7,-8,-3.9*,.,-2,0.0076,0.0043,0.022*,0.0071,0.015*,0.0095
SMILES,WT yeast gro inh,NCF1 inh,RBBP9 inhibitor,Cl transport mod,ROMK primary,14-3-3 Bad inh,KCC2 sec1,KCC2 bumet counter,KCC2 secondary2,HEK counter1,KCC2 retest ouab,HEK counter2
O=C(N/N=C/c1cccn1-c1cccc(C(=O)O)c1)Nc1ccccc1,3,-14,-5,-1.8,-0.33,-10,.,.,.,.,.,.
CN(C)S(=O)(=O)c1ccc(Cl)c(NC(=O)COC(=O)c2ccc(O)cc2)c1,-10,-6,-4,0.35,-0.84,-12,.,.,.,.,.,.
Cc1ccc(/C=C2\NC(=S)NC2=O)cc1[N+](=O)[O-],-3,-3,-14,3*,-1.9,-7,0.015,0.0041,0.03,0.007,0.018,0.0087
CCOC(=O)N1CCN(C(=O)CCCn2c(=S)[nH]c3ccc(Br)cc3c2=O)CC1,15,-12,-8,8.7*,.,-9,0.0078,0.0089*,0.027,0.0097*,0.02,0.011
O=C(O)c1cc(O)ccc1NC(=O)c1cccc2ccccc12,.,-20,-4,-1.5,.,-9,.,.,.,.,.,.
CCOC(=O)N1CCN(c2nc3ccccc3nc2C(C#N)S(=O)(=O)c2ccc(C)cc2)CC1 (stereo unspecified),-5,-21,2,.,-0.45,9,0.01,0.0062,0.027*,?,?,?
CCCc1c(C)[nH]c2ccc(C(=O)O)cc2c1=S,.,-35,1,1.4,0.87,26,.,.,.,.,.,.
COc1ccc(NC(=S)N/C(=N/S(=O)(=O)c2ccc(C)cc2)c2ccccc2)cc1,6,-3,-4,4.2*,0.47,-5,?,0.02*,0.032,0.013*,0.026*,0.012
Clc1cccc(N/N=C/c2ccc(N3CCOCC3)cc2)c1,10,-12,-5,-0.83,-0.13,-10,.,.,.,.,.,.
